Results: ChEMBL document CHEMBL2062453, “Lead optimization through VLAK protocol: new annelated pyrrolo-pyrimidine derivatives as antitumor agents” (2012)

Columns and labels:
Type in all cases: functional
IGROV-1 = experiment: Cytotoxicity against human IGROV1 cells after 48 hrs by SRB assay; settings: IGROV-1, 48 h
Summary of the method: (§1)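 NCI 60-cell five-dose screen. Cells grown in RPMI 1640 with 5% FBS and 2 mM glutamine, plated at 5000–40,000 cells/well, and preincubated 24 h at 37 °C in 5% CO2. Time-zero plates fixed with TCA. Five serial dilutions of DMSO stock added, then 48 h exposure. TCA fixation, 0.4% SRB staining, absorbance read at 515 nm. GI50 from [(Ti−Tz)/(C−Tz)]×100 = 50.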

SNB-75 = experiment: Cytotoxicity against human SNB75 cells after 48 hrs by SRB assay; settings: SNB-75, 48 h; for TGI: read-out: pTGI (converted)
Summary of the method: (§2)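 Five-dose screen, 10-fold or ½-log dilutions, compound stock in DMSO. Cells were in RPMI 1640 with 5% FBS and 2 mM glutamine at 5000–40,000 cells/well, preincubated 24 h, 37 °C, 5% CO₂, with a time-zero plate TCA-fixed. After 48 h drug exposure, cells were TCA-fixed and stained with 0.4% SRB, read at 515 nm. GI50, TGI and LC50 were derived from time-zero, control and test absorbances.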

MOLT-4 = experiment: Cytotoxicity against human MOLT4 cells after 48 hrs by SRB assay; settings: MOLT-4, 48 h; for TGI: read-out: pTGI (converted); summary of the method: as §2
NCI-H522 = experiment: Cytotoxicity against human NCI-H522 cells after 48 hrs by SRB assay; settings: NCI-H522, 48 h; summary of the method: as §2
SR = experiment: Cytotoxicity against human SR cells after 48 hrs by SRB assay
Summary of the method: (§3)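 NCI 60-panel five-dose screen. Cells in RPMI 1640 with 5% FBS and 2 mM glutamine, plated at 5000–40,000 cells/well and preincubated 24 h at 37 °C under 5% CO2. Five 10-fold or half-log dilutions were added from a DMSO stock for 48 h. Cells were TCA-fixed (SR settled cells: 16% final), SRB-stained and read at 515 nm. GI50 was taken where (Ti−Tz)/(C−Tz)×100 = 50.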

UACC-257 = experiment: Cytotoxicity against human UACC257 cells after 48 hrs by SRB assay; settings: UACC-257, 48 h; summary of the method: as §3
K562 = experiment: Cytotoxicity against human K562 cells after 48 hrs by SRB assay; settings: K562, 48 h; summary of the method: as §1
[1] = read-out: pLC50 (the source's name) (converted)

## CSC1=Nc2c(c(C)c(-c3ccccc3)n2CCCCl)C2=NC(=O)CN12
IGROV-1
  GI50: 3.55 µM
IGROV-1; [1]
  CC50: 95.5 µM
IGROV-1; read-out: pTGI (converted)
  TGI: 21.4 µM
SNB-75
  GI50: 2820 nM
  LC50: 67.6 µM
  TGI: 11.7 µM
MOLT-4
  GI50: 3890 nM
  LC50: > 100 µM
  TGI: > 100 µM
NCI-H522
  GI50: 3.89 µM
NCI-H522; [1]
  CC50: 75.9 µM
NCI-H522; read-out: pTGI (converted)
  TGI: 19.1 µM
SR
  GI50: 3.47 µM
SR; [1]
  CC50: > 100 µM
SR; read-out: pTGI
  TGI: > 100 µM
UACC-257
  GI50: 12.6 µM
UACC-257; [1]
  CC50: 64.6 µM
UACC-257; read-out: pTGI (converted)
  TGI: 28.2 µM
K562
  GI50: 5.75 µM
K562; [1]
  CC50: > 100 µM
K562; read-out: pTGI
  TGI: > 100 µM

## CSC1=Nc2c(c(C)c(-c3ccccc3)n2CCCN2CCCCC2)C2=NC(=O)CC(C)N12 (configuration not stated)
SNB-75
  GI50: 2690 nM
  LC50: > 100 µM
  TGI: 21.9 µM
MOLT-4
  GI50: 2000 nM
  LC50: 20.4 µM
  TGI: 5.13 µM
